One block for each molecule: values may come before it.
How the values were obtained:
[1] = molecular target: T1, 5-hydroxytryptamine receptor 7 (Homo sapiens, UniProt P34969); assay: Binding affinity towards cloned human 5-hydroxytryptamine 7 receptor expressed in HEK 293 cells using [3H]5-CT; assay type: cell-based, HEK293
How it was run: (§1)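 Radioligand displacement binding on the receptor source and radioligand named in each line. Each value is the mean of at least two determinations, and every determination lay within 0.2 log unit of that mean.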

[2] = molecular target: 5-hydroxytryptamine receptor 2A (Homo sapiens, UniProt P28223); assay: The compound was tested for its binding affinity towards cloned human 5-hydroxytryptamine 2A receptor in HEK293 cells using [3H]-ketanserin.; assay type: cell-based
How it was run: (§2)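 Radioligand displacement on cloned human receptors expressed in the host cell line listed in each line. Values are the mean of at least two determinations, each within 0.2 log unit of the mean.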

D(3) dopamine receptor = D(3) dopamine receptor (Homo sapiens, UniProt P35462); assay: The compound was tested for its binding affinity towards cloned human Dopamine receptor D3 in CHO cells using [125I]iodosulpiride.; assay type: cell-based
D(2) dopamine receptor = D(2) dopamine receptor (Homo sapiens, UniProt P14416); assay: The compound was tested for its binding affinity towards cloned human Dopamine receptor D2 in CHO cells using [125I]iodosulpiride.; assay type: cell-based
[3] = molecular target: 5-hydroxytryptamine receptor 6 (Homo sapiens, UniProt P50406); assay: The compound was tested for its binding affinity towards cloned human 5-hydroxytryptamine 6 receptor in HeLa cells using […].; assay type: cell-based; how it was run: as §2
[4] = molecular target: T1, 5-hydroxytryptamine receptor 7; assay: The compound was tested for its binding affinity towards cloned human 5-hydroxytryptamine 7 receptor in HEK 293 cells using [3H]5-CT.; assay type: cell-based, HEK293
How it was run: (§3)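 Radioligand displacement binding on cloned human receptors expressed in HEK 293 cells: 5-HT2B labelled with [3H]-5-HT, 5-HT7 labelled with [3H]-5-CT. Each value is the mean of at least two determinations, each within 0.2 log unit of the mean.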

[5] = molecular target: T2, Alpha-1B adrenergic receptor (Homo sapiens, UniProt P35368); assay: The compound was tested for its binding affinity towards adrenergic alpha-1B receptors
T2 sequence (P35368 whole entry): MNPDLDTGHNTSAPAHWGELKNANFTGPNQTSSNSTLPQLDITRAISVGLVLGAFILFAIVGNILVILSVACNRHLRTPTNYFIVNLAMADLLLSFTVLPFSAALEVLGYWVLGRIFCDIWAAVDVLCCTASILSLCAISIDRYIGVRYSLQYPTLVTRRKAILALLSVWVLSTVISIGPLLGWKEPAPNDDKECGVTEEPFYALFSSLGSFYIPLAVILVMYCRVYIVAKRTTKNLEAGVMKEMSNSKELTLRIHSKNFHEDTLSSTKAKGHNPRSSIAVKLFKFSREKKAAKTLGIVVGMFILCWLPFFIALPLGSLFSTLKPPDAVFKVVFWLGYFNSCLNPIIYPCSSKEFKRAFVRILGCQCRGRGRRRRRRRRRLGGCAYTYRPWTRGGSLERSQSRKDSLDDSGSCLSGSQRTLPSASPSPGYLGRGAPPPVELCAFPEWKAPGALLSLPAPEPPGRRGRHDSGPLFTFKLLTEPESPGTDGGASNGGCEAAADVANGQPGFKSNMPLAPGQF

[6] = molecular target: T3, 5-hydroxytryptamine receptor 1A (Homo sapiens, UniProt P08908); assay: The compound was tested for its binding affinity towards cloned human 5-hydroxytryptamine 1A receptor in HEK 293 cells using [3H]8-OH-DPAT.; assay type: cell-based, HEK293; how it was run: as §1
T3 sequence (P08908 whole entry): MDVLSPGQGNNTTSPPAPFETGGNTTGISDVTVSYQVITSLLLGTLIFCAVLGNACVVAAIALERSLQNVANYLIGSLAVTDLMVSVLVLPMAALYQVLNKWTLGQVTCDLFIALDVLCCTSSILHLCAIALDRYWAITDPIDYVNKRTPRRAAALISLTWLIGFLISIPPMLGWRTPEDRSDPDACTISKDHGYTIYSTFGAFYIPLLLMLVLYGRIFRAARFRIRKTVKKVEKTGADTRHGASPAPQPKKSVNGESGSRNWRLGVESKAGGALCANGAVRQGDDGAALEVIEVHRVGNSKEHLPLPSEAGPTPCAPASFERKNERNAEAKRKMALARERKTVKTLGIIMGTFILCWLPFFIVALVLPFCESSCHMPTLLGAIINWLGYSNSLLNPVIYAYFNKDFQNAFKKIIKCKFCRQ

[7] = molecular target: T4, 5-hydroxytryptamine receptor 2C (Homo sapiens, UniProt P28335); assay: The compound was tested for its binding affinity towards cloned human 5-hydroxytryptamine 2C receptor in HEK293 cells using [3H]mesulergine.; assay type: cell-based; how it was run: as §1
T4 sequence (P28335 whole entry): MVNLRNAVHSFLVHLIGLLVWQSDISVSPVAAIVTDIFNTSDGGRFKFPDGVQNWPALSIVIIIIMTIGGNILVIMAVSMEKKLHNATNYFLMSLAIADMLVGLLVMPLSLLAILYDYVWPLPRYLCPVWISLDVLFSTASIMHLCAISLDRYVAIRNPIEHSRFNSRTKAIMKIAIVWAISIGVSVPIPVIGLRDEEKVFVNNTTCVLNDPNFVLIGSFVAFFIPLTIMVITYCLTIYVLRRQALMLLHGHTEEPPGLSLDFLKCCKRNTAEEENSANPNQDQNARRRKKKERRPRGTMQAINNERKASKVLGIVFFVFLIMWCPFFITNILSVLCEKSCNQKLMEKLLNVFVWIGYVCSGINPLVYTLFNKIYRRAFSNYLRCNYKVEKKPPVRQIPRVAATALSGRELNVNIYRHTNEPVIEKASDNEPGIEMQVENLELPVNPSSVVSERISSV

[8] = molecular target: 5-hydroxytryptamine receptor 1D (Homo sapiens, UniProt P28221); assay: The compound was tested for its binding affinity towards cloned human 5-hydroxytryptamine 1D receptor in CHO cells using [3H]5-HT.; assay type: cell-based; how it was run: as §2
[9] = molecular target: 5-hydroxytryptamine receptor 1B (Homo sapiens, UniProt P28222); assay: The compound was tested for its binding affinity towards cloned human 5-hydroxytryptamine 1B receptor in CHO cells using [3H]5-HT; assay type: cell-based; how it was run: as §2
[10] = molecular target: T5, 5-hydroxytryptamine receptor 1F (Homo sapiens, UniProt P30939); assay: The compound was tested for its binding affinity towards cloned human 5-hydroxytryptamine 1F receptor in CHO cells using [3H]5-HT.; assay type: cell-based; how it was run: as §1
T5 sequence (P30939 whole entry): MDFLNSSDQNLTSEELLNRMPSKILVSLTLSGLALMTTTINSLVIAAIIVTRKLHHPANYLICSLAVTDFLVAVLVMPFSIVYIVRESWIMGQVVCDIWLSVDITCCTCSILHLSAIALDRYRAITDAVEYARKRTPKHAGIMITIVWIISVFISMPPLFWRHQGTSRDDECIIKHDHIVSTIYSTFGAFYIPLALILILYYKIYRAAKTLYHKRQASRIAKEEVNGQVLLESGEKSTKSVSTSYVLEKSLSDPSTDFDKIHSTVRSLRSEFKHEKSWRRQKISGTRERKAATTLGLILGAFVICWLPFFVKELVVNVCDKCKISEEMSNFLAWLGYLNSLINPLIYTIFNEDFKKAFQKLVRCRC

[11] = molecular target: 5-hydroxytryptamine receptor 2B (Homo sapiens, UniProt P41595); assay: The compound was tested for its binding affinity towards cloned human 5-hydroxytryptamine 2B receptors in HEK293 cells using [3H]5-HT.; assay type: cell-based; how it was run: as §3
[12] = molecular target: 5-hydroxytryptamine receptor 1E (Homo sapiens, UniProt P28566); assay: The compound was tested for its binding affinity towards cloned human 5-hydroxytryptamine 1E receptor in CHO cells using [3H]5-HT.; assay type: cell-based; how it was run: as §2
5-hydroxytryptamine receptor 1E, sequence (P28566 whole entry): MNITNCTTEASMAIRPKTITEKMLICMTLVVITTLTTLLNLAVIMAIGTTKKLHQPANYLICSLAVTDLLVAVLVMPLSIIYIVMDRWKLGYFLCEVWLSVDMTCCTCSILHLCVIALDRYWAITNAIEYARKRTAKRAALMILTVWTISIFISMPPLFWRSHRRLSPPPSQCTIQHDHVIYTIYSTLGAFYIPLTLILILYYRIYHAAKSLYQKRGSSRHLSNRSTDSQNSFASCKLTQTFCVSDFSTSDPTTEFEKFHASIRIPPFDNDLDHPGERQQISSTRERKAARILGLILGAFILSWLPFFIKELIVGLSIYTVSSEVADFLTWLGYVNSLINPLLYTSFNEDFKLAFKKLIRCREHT

T1 sequence (P34969 whole entry): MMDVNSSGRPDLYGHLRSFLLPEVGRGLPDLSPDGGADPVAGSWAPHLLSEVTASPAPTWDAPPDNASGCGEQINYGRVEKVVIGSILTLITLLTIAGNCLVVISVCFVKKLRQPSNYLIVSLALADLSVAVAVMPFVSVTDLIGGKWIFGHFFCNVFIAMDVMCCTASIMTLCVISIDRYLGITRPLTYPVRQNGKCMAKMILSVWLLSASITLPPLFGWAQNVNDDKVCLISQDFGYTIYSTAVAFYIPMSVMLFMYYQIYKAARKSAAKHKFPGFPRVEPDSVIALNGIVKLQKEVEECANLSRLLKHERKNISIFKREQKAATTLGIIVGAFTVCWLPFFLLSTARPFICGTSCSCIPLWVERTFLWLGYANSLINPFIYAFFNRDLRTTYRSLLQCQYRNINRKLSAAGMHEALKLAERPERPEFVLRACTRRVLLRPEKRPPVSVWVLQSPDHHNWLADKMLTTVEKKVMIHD
D(2) dopamine receptor, sequence (P14416 whole entry): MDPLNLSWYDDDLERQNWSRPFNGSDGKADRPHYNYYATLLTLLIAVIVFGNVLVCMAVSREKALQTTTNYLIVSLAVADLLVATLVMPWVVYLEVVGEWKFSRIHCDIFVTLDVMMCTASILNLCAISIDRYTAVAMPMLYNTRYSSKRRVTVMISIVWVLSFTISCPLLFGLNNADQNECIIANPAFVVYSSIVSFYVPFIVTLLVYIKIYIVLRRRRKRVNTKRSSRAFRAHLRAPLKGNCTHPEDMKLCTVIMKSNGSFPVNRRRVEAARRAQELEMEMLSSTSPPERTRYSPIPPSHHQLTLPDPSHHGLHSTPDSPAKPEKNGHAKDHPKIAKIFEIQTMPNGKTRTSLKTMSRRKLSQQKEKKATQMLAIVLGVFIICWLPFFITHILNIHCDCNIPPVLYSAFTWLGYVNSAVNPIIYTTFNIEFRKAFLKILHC
5-hydroxytryptamine receptor 2A, sequence (P28223 whole entry): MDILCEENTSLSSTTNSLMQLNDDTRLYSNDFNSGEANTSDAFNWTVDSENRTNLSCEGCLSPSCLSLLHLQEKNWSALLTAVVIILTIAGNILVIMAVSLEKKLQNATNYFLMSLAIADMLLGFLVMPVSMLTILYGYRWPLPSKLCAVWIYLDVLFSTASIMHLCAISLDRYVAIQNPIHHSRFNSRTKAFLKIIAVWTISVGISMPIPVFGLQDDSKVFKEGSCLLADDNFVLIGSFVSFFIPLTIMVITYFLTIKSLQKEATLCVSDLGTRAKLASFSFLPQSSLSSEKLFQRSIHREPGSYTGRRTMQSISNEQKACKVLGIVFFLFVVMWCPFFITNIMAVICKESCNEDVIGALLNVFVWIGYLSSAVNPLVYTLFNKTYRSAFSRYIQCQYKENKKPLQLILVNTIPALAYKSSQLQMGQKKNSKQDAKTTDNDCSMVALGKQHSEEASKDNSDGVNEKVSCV
D(3) dopamine receptor, sequence (P35462 whole entry): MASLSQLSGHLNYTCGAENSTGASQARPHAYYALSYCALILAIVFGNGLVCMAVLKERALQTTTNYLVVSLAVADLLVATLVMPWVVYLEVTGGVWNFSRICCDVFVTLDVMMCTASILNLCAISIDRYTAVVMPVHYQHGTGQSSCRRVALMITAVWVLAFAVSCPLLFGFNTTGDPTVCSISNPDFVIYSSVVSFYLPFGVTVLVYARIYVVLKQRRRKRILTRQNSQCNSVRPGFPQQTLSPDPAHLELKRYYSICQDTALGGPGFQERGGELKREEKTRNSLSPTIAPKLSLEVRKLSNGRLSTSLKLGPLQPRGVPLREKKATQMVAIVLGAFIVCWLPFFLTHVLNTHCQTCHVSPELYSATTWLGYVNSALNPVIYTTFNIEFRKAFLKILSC
5-hydroxytryptamine receptor 6, sequence (P50406 whole entry): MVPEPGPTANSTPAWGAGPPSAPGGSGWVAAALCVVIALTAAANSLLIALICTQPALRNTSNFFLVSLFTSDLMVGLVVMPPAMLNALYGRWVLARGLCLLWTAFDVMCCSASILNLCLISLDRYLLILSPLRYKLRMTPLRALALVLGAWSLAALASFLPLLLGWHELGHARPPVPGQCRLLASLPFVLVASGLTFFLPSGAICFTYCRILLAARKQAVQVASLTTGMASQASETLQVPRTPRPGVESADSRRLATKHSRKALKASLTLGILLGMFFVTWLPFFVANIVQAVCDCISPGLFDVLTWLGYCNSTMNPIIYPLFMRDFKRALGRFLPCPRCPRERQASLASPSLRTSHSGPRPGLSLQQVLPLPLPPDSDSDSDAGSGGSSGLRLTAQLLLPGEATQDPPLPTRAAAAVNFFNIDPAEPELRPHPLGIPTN
5-hydroxytryptamine receptor 1B, sequence (P28222 whole entry): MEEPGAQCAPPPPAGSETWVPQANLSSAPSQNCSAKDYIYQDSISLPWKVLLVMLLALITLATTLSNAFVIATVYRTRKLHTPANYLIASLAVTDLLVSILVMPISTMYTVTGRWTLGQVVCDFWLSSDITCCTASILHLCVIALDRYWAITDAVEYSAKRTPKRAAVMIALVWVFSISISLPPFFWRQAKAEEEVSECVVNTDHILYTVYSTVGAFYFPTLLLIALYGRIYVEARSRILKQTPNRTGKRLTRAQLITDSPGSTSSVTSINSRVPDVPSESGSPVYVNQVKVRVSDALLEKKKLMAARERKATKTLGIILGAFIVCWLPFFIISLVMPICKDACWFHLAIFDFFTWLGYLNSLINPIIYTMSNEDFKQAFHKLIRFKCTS
5-hydroxytryptamine receptor 2B, sequence (P41595 whole entry): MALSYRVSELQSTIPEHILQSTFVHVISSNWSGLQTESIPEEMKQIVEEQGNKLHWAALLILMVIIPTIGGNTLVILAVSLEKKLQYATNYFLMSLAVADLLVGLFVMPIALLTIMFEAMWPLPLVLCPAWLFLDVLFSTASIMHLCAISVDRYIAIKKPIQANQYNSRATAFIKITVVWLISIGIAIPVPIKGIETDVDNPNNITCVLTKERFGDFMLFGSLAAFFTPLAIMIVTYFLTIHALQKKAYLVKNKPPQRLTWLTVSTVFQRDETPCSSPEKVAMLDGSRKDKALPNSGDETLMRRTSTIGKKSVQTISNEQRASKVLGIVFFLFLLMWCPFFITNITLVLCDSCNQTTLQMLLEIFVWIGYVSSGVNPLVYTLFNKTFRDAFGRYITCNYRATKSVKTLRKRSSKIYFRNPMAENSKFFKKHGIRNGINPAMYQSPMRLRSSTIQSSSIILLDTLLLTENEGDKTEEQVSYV
5-hydroxytryptamine receptor 1D, sequence (P28221 whole entry): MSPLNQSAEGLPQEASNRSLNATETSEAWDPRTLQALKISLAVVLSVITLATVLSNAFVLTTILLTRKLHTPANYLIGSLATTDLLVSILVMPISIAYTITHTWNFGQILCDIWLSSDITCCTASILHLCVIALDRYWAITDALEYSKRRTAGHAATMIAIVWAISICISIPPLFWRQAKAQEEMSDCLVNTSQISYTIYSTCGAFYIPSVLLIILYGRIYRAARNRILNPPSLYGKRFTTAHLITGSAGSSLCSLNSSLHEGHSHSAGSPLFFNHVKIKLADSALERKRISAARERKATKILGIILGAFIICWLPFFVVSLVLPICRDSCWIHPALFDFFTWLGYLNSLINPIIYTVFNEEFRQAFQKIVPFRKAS

SMILES: CC1CCN(CC[C@@H](C)N(C)S(=O)(=O)c2cc(Br)c(Br)s2)CC1
Ki [1]: 0.0158 µM

SMILES: Cc1cccc(S(=O)(=O)N(C)[C@H](C)CCN2CCC(C)CC2)c1 [SB-258719]
Ki [2]: > 15.8 µM | Ki (D(3) dopamine receptor): 3.98 µM | Ki (D(2) dopamine receptor): 3.98 µM | Ki [3]: > 15.8 µM | Ki [4]: 0.0316 µM | Ki [5]: > 15.8 µM | Ki [6]: > 7.94 µM | Ki [7]: > 15.8 µM | Ki [8]: 3.16 µM | Ki [9]: > 5.01 µM | Ki [10]: > 6.31 µM | Ki [11]: > 5.01 µM | Ki [12]: > 15.8 µM

SMILES: CC1CCN(CC[C@@H](C)N(C)S(=O)(=O)c2ccc(Cl)c(Cl)c2)CC1
Ki [1]: 0.0316 µM

SMILES: CC1CCN(CC[C@@H](C)N(C)S(=O)(=O)c2ccc(Br)c(Br)c2)CC1
Ki [1]: 0.02 µM

SMILES: CC1CCN(CC[C@@H](C)N(C)S(=O)(=O)c2cccc3ccccc23)CC1
Ki [1]: 0.0316 µM

Further lines, results first:

Ki [1]: 1.58 µM
SMILES: C[C@@H]1CCCN(CC[C@H](C)N(C)S(=O)(=O)c2cccc3ccccc23)C1

Ki [1]: 0.126 µM
SMILES: C[C@@H]1CCCN(CC[C@@H](C)N(C)S(=O)(=O)c2cccc3ccccc23)C1

Ki [1]: 0.0631 µM
SMILES: CC1CCCN(CCC(C)N(C)S(=O)(=O)c2cccc3ccccc23)C1 (configuration not stated)

Ki [1]: 0.631 µM
SMILES: C[C@H]1CCCN(CC[C@@H](C)N(C)S(=O)(=O)c2cccc3ccccc23)C1

Ki [1]: > 10 µM
SMILES: C[C@H]1CCCN(CC[C@H](C)N(C)S(=O)(=O)c2cccc3ccccc23)C1
